Screening results: PubChem, several laboratories
TROY NFkB inh – blocks TROY-dependent signaling in reporter cells. Q293 LMP1-TROYcd NF-kB luciferase reporter, 4 h. inhibition, % at 10 µM. 360,000 tested, 0.98% active;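 active means compounds whose plate-normalised and pattern-corrected inhibition of the luciferase reporter signal at the single screening dose is 50% or more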
LMP1 NFkB inh – Epstein-Barr LMP1 NF-kappaB reporter inhibition | LMP1-induced NF-kappaB luciferase reporter cells, luminescence | inhibition, % at 12.5 µM | 350,000 tested, 0.69% active; in the data active means inhibition above about 41%;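 further: 0% = neutral control wells and 100% = reference inhibitor control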
HIF activator – HIF pathway transcriptional activation. U2OS HRE-luciferase reporter, luminescence; normalized: DMSO 0%, desferrioxamine 100%. activation, % at 7.5 µM (by protocol). 300,000 tested, 0.32% active. AID 1910;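 active means mean activation of at least 10% of the iron chelator positive control signal, with at least half of replicates also reaching 10%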
NR2E3 ag-1 – activates human photoreceptor nuclear receptor NR2E3; Q9Y5X4; GST-NR2E3/biotin-RetCOR TR-FRET, 1536-well; inhibition of corepressor binding, % at 4.78 µM; 320,000 tested, 0.12% active; AID 2300;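 active means percent inhibition above the cutoff of mean plus 3 SD of all tested compounds, set per screening campaign, cut at about 20% in these data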;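 further: 0% = DMSO wells and 100% = biotin wells as full block of FRET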
Target sequence (Q9Y5X4 whole entry, looked up): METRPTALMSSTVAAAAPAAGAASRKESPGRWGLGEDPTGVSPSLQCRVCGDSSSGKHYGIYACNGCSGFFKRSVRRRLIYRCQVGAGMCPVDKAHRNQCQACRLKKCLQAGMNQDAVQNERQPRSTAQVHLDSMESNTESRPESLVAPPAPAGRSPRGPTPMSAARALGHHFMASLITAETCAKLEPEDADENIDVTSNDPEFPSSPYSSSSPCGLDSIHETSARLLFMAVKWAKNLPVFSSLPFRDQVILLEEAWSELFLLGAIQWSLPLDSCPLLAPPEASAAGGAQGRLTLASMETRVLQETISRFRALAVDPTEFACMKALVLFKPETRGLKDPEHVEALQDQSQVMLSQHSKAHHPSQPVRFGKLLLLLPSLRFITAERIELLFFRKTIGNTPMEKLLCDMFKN
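Assay system: NR2E3–RetCOR corepressor complex. Quantity: 1.35 nM GST-NR2E3. Buffer or medium: pH 7.5 Tris-based buffer. Reagent: biotinylated RetCOR corepressor at 7 nM final. Schedule: 5 h at 4 °C. Detection: TR-FRET, emission read at 617 and 671 nm. Replicates: one well per compound, singlicate testing.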
NR2E3 ag-2 – human photoreceptor-specific nuclear receptor agonism; AID 602229; CHO-S Gal4-NCOR/VP16-NR2E3 two-hybrid, luciferase; inhibition of corepressor binding, % at 3.98 µM; 360,000 tested, 0.35% active;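 active means inhibition above the mean of all tested compounds plus 3 SD, cut at about 70% in these data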;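 further: 0% = DMSO with NR2E3 transfected cells and 100% = cells lacking NR2E3 construct; higher means lower luciferase signal from less NR2E3 corepressor binding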
Active calls of the source: *; · = not tested or not shown. Hits are enriched below; roughly 2% of the tested compounds scored in any of these assays.

SMILES	TROY NFkB inh	LMP1 NFkB inh	HIF activator	NR2E3 ag-1	NR2E3 ag-2
COc1ccccc1N(CC(=O)NC1CCCC1)C(=O)CNC(=O)c1cccs1	-14.1	-3.5	0.3	0.6	-5.2
c1ccc2c(c1)cnc1ccccc12	1.5	2.0	1.0	0.2	-15.4
O=S(=O)(c1ccc(Cl)c(Cl)c1)c1snnc1-c1ccccc1	51.8*	21.4	-0.1	·	-29.3
COc1ccc(-n2c(CCC(=O)O)ccc2-c2ccc(F)cc2)c(OC)c1	50.6*	-1.4	0.6	-5.2	-24.7
Cc1ccc(NC(=S)NCc2cccs2)cc1	-37.2	86.6*	0.7	-0.8	-23.1
CCN1CCN(S(=O)(=O)c2ccc(Cl)c(C(=O)NCCc3ccccc3)c2)CC1	-25.1	1.8	0.3	-1.6	-56.3
COc1cccc(CC(=O)OCC(=O)N(C)CC(=O)Nc2ccc(F)cc2)c1	-25.2	-2.1	0.2	6.3	14.9
Cc1ccc(-c2csc(=Nc3cccnc3)n2CCCn2ccnc2)cc1C	50.6*	46.8*	1.0	-2.0	-57.4
COc1ccc([C@H]2N[C@]3(CCCN(Cc4ccco4)C3=O)[C@H]3C(=O)N(Cc4ccccc4)C(=O)[C@@H]23)cc1	2.1	46.3*	·	·	-2.5
CC(C)N1CCc2c(sc(NC(=O)CCS(=O)(=O)c3ccccc3)c2C#N)C1	15.1	0.8	-0.6	-1.6	-20.5
Oc1c(CN2CCCCC2)cc(COCc2ccccc2)c2cccnc12	10.2	79.5*	132.0*	5.0	-17.2
S=C(NCc1cccs1)Nc1ccccc1	-6.8	-1.6	0.8	0.6	-14.3
O=S(=O)(NCc1ccccc1)c1ccc(-c2cnc(C3CC3)o2)cc1	33.5	-6.1	-0.1	-1.9	17.5
CCc1ccc(Nc2n[n+](-c3ccccc3)c(-c3c(Cl)cccc3Cl)s2)cc1	59.4*	43.7*	3.4	4.7	37.7
Cc1ccc(OCC(O)CN2CCOCC2)c(C)c1 (configuration not stated)	-12.2	-5.5	0.6	-2.9	-15.7
CCn1nc(C)cc1C(=O)N1CCCC(N2CCN(c3ccccc3OC)CC2)C1 (configuration not stated)	17.5	0.9	-0.7	-1.7	-18.0
CCCC(=O)NC(c1ccco1)c1cc(Cl)c2cccnc2c1O (configuration not stated)	17.4	33.6	-0.1	6.8	-21.7
O=C(O)/C=C/c1cnc2ccccc2n1	63.7*	-8.8	-2.0	-1.9	-0.6
C=CC[n+]1ccc(/C=C2\C=Cc3cc(C)ccc3N2CC)c2ccccc21	50.2*	56.5*	·	·	93.2*
Cc1cc(C)c2sc(NNC(=O)c3ccc(S(=O)(=O)N4CCc5ccccc5C4)cc3)nc2c1	14.8	48.7*	158.5*	1.9	0.4
Cc1cc(NC(=O)CSC2=NS(=O)(=O)c3cc(F)ccc3N2)no1	-2.1	5.6	-0.5	-1.6	-4.6
Cc1cc(C(=O)CN2C(=O)c3ccccc3S2(=O)=O)c(C)n1CC1CCCO1 (configuration not stated)	44.9	80.0*	-6.3	0.9	23.2
CC(C)COC(=O)NCCCOC(=O)Nc1ccccc1	-11.7	-14.7	0.5	-3.0	-15.6
COc1ccc(-n2cccc2/C=C2/NC(=O)N(c3cccc(Cl)c3)C2=O)cc1	76.1*	-13.9	2.9	-0.8	-27.5
CCc1cc2c(Sc3nc4ccccc4s3)ncnc2s1	-21.1	43.3*	-0.1	-0.4	2.0
SMILES	TROY NFkB inh	LMP1 NFkB inh	HIF activator	NR2E3 ag-1	NR2E3 ag-2
Cc1ccc(C(=O)Nc2ccc(S(=O)(=O)NC3=NCCCCC3)cc2)cc1S(=O)(=O)N1CCOCC1	0.8	4.4	·	-0.5	16.5
O=C1OC(c2ccc3ccccc3c2O)(c2ccc3ccccc3c2O)c2ccccc21	66.2*	-8.9	·	·	1.0
CC1CCCN(C(=O)CCNS(=O)(=O)c2ccc3c(c2)c(=O)n(C)c(=O)n3C)C1 (configuration not stated)	-12.3	8.4	-0.6	1.1	27.5
CCCCC(=O)NC(c1ccccc1OC)c1ccc2cccnc2c1O (configuration not stated)	-9.8	66.4*	62.9*	3.2	-3.8
S=C1SCCN1Cc1ccccc1	-10.3	8.9	·	·	-12.5
CC1CCC(C(C)C)C(OC(=O)Cn2c(-c3ccccc3)[n+](C)c3ccccc32)C1 (configuration not stated)	56.7*	-20.7	0.0	1.0	1.4
CN(c1ccccc1)C1CCCCC1NS(=O)(=O)c1ccc(Cl)cc1 (configuration not stated)	8.6	-6.1	-0.5	2.3	-4.0
Cc1oc2c(c1C(=O)c1ccc(Cl)cc1)C(=O)C(=O)c1ccccc1-2	38.5	89.9*	1.1	·	-37.8
c1cc2c(cc1C1=NNC(=NC3CC3)SC1)OCCO2	88.6*	84.0*	-1.2	-1.2	0.2
CN(CC(=O)Nc1ccccc1Cl)C(=O)COC(=O)c1nc(Cl)c(Cl)c(Cl)c1Cl	53.5*	-12.3	2.4	-12.2	23.0
O=C(c1ccc(OC2CCN(CCc3ccccc3)CC2)cc1)N1CCCC(CCCO)C1 (configuration not stated)	-31.2	4.3	43.8*	1.0	-62.8
CCCC(=O)Nc1cccc(S(=O)(=O)N(C)c2ccccc2)c1	17.0	4.7	-0.1	3.6	4.9
CC1Cc2cc(S(=O)(=O)N3CCN(c4ccc(Cl)cc4)CC3)ccc2N1C(=O)C1CC1 (configuration not stated)	25.4	17.7	0.3	0.6	14.4
Cc1ccc(/C=N/Nc2ccc(C(=O)O)cc2)s1	-9.3	69.7*	-5.5	-5.4	-72.9
CCOC(=O)NC(N(O)c1cccc(Cl)c1)C(Cl)(Cl)Cl (configuration not stated)	-68.9	·	-0.2	0.8	-27.5
O=C(Cc1coc2cc3c(cc12)CCC3)OCC(=O)N1CCCC1=O	59.1*	15.9	-1.4	-1.2	12.1
Cc1cc(=O)[nH]c(SCc2cccc(Br)c2)n1	-6.1	-4.6	-1.0	2.4	23.9
CCOc1cc(Br)cc(/C=N/NC(=O)c2cccnc2)c1O	-15.3	67.8*	9.3	-0.7	-5.9
CCOCCCn1cnc2c3cc(F)ccc3n(C)c2c1=O	-38.2	57.3*	·	1.5	-33.7
Cc1csc(NC(=O)CSc2nnc(NC(=O)NC(C)(C)C)s2)n1	-29.4	-7.1	0.8	0.7	-23.4
Cn1nc(C(C)(C)C)cc1C(=O)N1CCCCC1c1cc(C(=O)Nc2ccccc2Cl)no1 (configuration not stated)	24.3	·	·	·	15.9
C[C@@H](NC(=O)[C@@H]1CCCN1C(=O)[C@@H]1CCCN1C(=O)c1ccc(Cl)cc1)c1ccccc1	10.0	·	·	·	-17.3
CC1CCCN(C(=O)COC(=O)c2n[nH]c3ccccc23)C1 (configuration not stated)	-79.6	60.9*	2.5	3.0	-66.0
Cn1c(CCNC(=O)c2ccco2)nc2cc(NC(=O)C3CCCCC3)ccc21	-23.1	-26.1	175.8*	0.5	-22.1
O=C(NCc1ccccc1F)c1ccc2c(c1)OCO2	3.5	0.8	-0.1	-0.2	-23.8
CCOC(=O)c1ccccc1NC(=O)[C@@H]1CCCN1C(=O)OC(C)(C)C	-10.4	-2.0	0.4	-0.3	-5.0
COc1ccccc1OCC(=O)NNC(=O)c1ccc(F)c(S(=O)(=O)N2CCOCC2)c1	-1.8	-18.7	·	·	23.7
Cc1ccc(NC(=O)NNS(=O)(=O)c2ccc(Br)cc2)cc1	0.3	66.4*	0.0	-1.0	13.6
O=[N+]([O-])c1cc(C(F)(F)F)cc([N+](=O)[O-])c1NCCNC(=S)Nc1cccc(F)c1	68.5*	22.7	1.0	-1.5	-40.7
